Assay results as given in ChEMBL document CHEMBL1275291, “Design, synthesis and in vitro evaluation of antitubercular and antimicrobial activity of some novel pyranopyrimidines” (2010).
Values after ≈ are worked out from the molar mass of the structure shown.

Tests used:
Format in all cases: functional
Staphylococcus aureus = test: Antimicrobial activity against Staphylococcus aureus ATCC 25923 after 24 hrs by serial dilution method; details: ATCC 25923, 24 h
Escherichia coli = test: Antimicrobial activity against Escherichia coli ATCC 25922 after 24 hrs by serial dilution method; details: ATCC 25922, 24 h
Streptococcus pyogenes = test: Antimicrobial activity against Streptococcus pyogenes MTCC 443 after 24 hrs by serial dilution method; details: MTCC 443, 24 h
Pseudomonas aeruginosa = test: Antimicrobial activity against Pseudomonas aeruginosa MTCC 441 after 24 hrs by serial dilution method; details: MTCC 441, 24 h
Aspergillus niger = test: Antimicrobial activity against Aspergillus niger MTCC 282 after 24 hrs by serial dilution method
[1] = test system: Mycobacterium tuberculosis; test: Antitubercular activity against Mycobacterium tuberculosis H37Rv ATCC 27294 by agar microdilution method
Summary of the method: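 Twofold dilutions in Middlebrook 7H10 agar with OADC supplement, 3 mL per well in 24-well plates, in duplicate. Final concentrations 1000, 500, 250, 125 and 62.5. Known CFU of H37Rv culture dispensed on top of agar in a negative-pressure biosafety hood. Incubated at 37 °C in a CO2 incubator. MIC read as the lowest concentration completely inhibiting growth and colony formation.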

COc1ccc(C2c3ccc4cccnc4c3Oc3[nH]c(=O)nc(N)c32)cc1 (stereo not given)
MIC (Staphylococcus aureus): 62.5 µg/mL (≈ 168 µM) | MIC (Escherichia coli): 125 µg/mL (≈ 336 µM) | MIC (Streptococcus pyogenes): 125 µg/mL (≈ 336 µM) | MIC (Pseudomonas aeruginosa): 125 µg/mL (≈ 336 µM) | MIC (Aspergillus niger; MTCC 282, 24 h): 250 µg/mL (≈ 671 µM)

O=C(O)c1cn(C2CC2)c2cc(N3CCNCC3)c(F)cc2c1=O [CIPROFLOXACIN]
MIC (Staphylococcus aureus): 50 µg/mL (≈ 151 µM) | MIC (Escherichia coli): 25 µg/mL (≈ 75.4 µM) | MIC (Streptococcus pyogenes): 50 µg/mL (≈ 151 µM)

NYSTATIN
MIC (Aspergillus niger): 100 µg/mL

CC1(C)S[C@@H]2[C@H](NC(=O)[C@H](N)c3ccccc3)C(=O)N2[C@H]1C(=O)O [AMPICILLIN]
MIC (Staphylococcus aureus): 100 µg/mL (≈ 286 µM) | MIC (Escherichia coli): 100 µg/mL (≈ 286 µM) | MIC (Streptococcus pyogenes): 250 µg/mL (≈ 715 µM) | MIC (Pseudomonas aeruginosa): 100 µg/mL (≈ 286 µM)

COc1ccc(C2C(C#N)=C(N)Oc3c2ccc2cccnc32)cc1 (stereo not given)
MIC (Staphylococcus aureus): 125 µg/mL (≈ 380 µM) | MIC (Escherichia coli): 250 µg/mL (≈ 759 µM) | MIC [1]: 250 µg/mL (≈ 759 µM) | MIC (Streptococcus pyogenes): 125 µg/mL (≈ 380 µM) | MIC (Pseudomonas aeruginosa): 250 µg/mL (≈ 759 µM) | MIC (Aspergillus niger; MTCC 282, 24 h): 500 µg/mL (≈ 1520 µM)

COc1ccc(C2C(C#N)=C(N)Oc3ccc4ccccc4c32)cc1 (stereo not given)
MIC (Staphylococcus aureus): 250 µg/mL (≈ 761 µM) | MIC (Escherichia coli): 150 µg/mL (≈ 457 µM) | MIC [1]: 1000 µg/mL (≈ 3050 µM) | MIC (Streptococcus pyogenes): 250 µg/mL (≈ 761 µM) | MIC (Pseudomonas aeruginosa): 500 µg/mL (≈ 1520 µM) | MIC (Aspergillus niger; MTCC 282, 24 h): 1000 µg/mL (≈ 3050 µM)

COC1=CC(=O)C[C@@H](C)[C@]12Oc1c(Cl)c(OC)cc(OC)c1C2=O [GRISEOFULVIN]
MIC (Aspergillus niger; MTCC 282, 24 h): 100 µg/mL (≈ 283 µM)

CO[C@H]1/C=C/O[C@@]2(C)Oc3c(C)c(O)c4c(O)c(c(/C=N/N5CCN(C)CC5)c(O)c4c3C2=O)NC(=O)/C(C)=C\C=C\[C@H](C)[C@H](O)[C@@H](C)[C@@H](O)[C@@H](C)[C@H](OC(C)=O)[C@@H]1C [RIFAMPIN]
MIC [1]: 40 µg/mL (≈ 48.6 µM)

COc1ccc(C2C(C#N)=C(N)Oc3cc(O)ccc32)cc1 (stereo not given)
MIC (Staphylococcus aureus): 125 µg/mL (≈ 425 µM) | MIC (Escherichia coli): 250 µg/mL (≈ 849 µM) | MIC [1]: 250 µg/mL (≈ 849 µM) | MIC (Streptococcus pyogenes): 125 µg/mL (≈ 425 µM) | MIC (Pseudomonas aeruginosa): 250 µg/mL (≈ 849 µM) | MIC (Aspergillus niger; MTCC 282, 24 h): 500 µg/mL (≈ 1700 µM)

COc1ccc(C2C(C#N)=C(N)Oc3ccccc32)cc1 (stereo not given)
MIC (Staphylococcus aureus): 250 µg/mL (≈ 898 µM) | MIC (Escherichia coli): 500 µg/mL (≈ 1800 µM) | MIC [1]: 500 µg/mL (≈ 1800 µM) | MIC (Streptococcus pyogenes): 250 µg/mL (≈ 898 µM) | MIC (Pseudomonas aeruginosa): 500 µg/mL (≈ 1800 µM) | MIC (Aspergillus niger; MTCC 282, 24 h): 1000 µg/mL (≈ 3590 µM)

COc1ccc(C2C(C#N)=C(N)Oc3c2ccc2ccccc32)cc1 (stereo not given)
MIC (Staphylococcus aureus): 500 µg/mL (≈ 1520 µM) | MIC (Escherichia coli): 500 µg/mL (≈ 1520 µM) | MIC [1]: 1000 µg/mL (≈ 3050 µM) | MIC (Streptococcus pyogenes): 500 µg/mL (≈ 1520 µM) | MIC (Pseudomonas aeruginosa): 1000 µg/mL (≈ 3050 µM) | MIC (Aspergillus niger; MTCC 282, 24 h): 500 µg/mL (≈ 1520 µM)
